Data on four compounds can be found in ChEMBL document CHEMBL4651341, “The discovery of a novel series of compounds with single-dose efficacy against juvenile and adult Schistosoma species” (PLoS Negl Trop Dis, 2021).

Data set [1] has as its system Schistosoma mansoni. Briefly: Concentration required to kill 50% of 21 day old worms 5 days after drug treatment. The class given is functional, organism-based. As to conditions: Puerto Rican, 120 h. An outline of the steps:
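Juvenile S. mansoni (Puerto Rican strain) were perfused from CD1 mice 3 weeks post-infection and washed. They were cultured 6–8 per well in 200 µL DMEM with 2 mM glutamine, penicillin/streptomycin and 10% FCS at 37 °C, 5% CO2. Viability of individual worms was scored on day 5 after dosing (120 h).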

The nature of data set [2]: Mean half-life in Swiss albino male mice at 1 mg/kg per compound (administered iv in a mixture of 5 compounds to 3 mice) assessed by LCMS/MS. The class given is ADME, organism-based. The conditions noted are these: mouse, in vivo. An outline of the steps:
(§1)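 Male Swiss albino mice (~30 g), 3 per experiment, mostly dosed as mixtures of 5 compounds iv via the lateral tail vein. Vehicle: 10% DMSO/90% 50 mM Na2HPO4 with 0.5% Tween-80. Plasma stored at −20 °C and quantified by LC-MS after acetonitrile precipitation.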

Data set [3] can be described thus: Mean plasma concentration at 4h in Swiss albino male mice at […] per compound (administered orally in a mixture of 5 compounds to 3 mice) assessed by LCMS/MS. As to conditions: mouse, po. The class given is ADME, organism-based.
Data set [4] can be described thus: Solubility at 25 degC of compound (diluted from DMSO) in PBS at pH 7.4 determined after 24h (1h sonication, 22h shaking, 1h sonication) by LCMS/MS. The class given is physicochemical.
Data set [5] is described as follows: Percentage of parent compound remaining after incubation for 30 minutes with cyropreserved mouse hepatocytes at a concentration of 1uM compound and […], determined by LCMS. The class given is ADME, tissue-based, Hepatocyte. The conditions noted are these: cryopreserved mouse hepatocytes, read-out: Stability. An outline of the steps:
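Compound was incubated at 1 µM final (2 µM working solution mixed 1:1 with hepatocyte suspension) in supplemented KHB pH 7.4. Conditions: 37 °C, 5% CO2, gentle mixing, duplicates. Reaction quenched with ice-cold acetonitrile containing standard; analysed by LC-MS/MS. % remaining = AUC at t / AUC at T0.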

Data set [6] can be described thus: Mean AUC inf in Swiss albino male mice at 1 mg/kg per compound (administered iv in a mixture of 5 compounds to 3 mice) assessed by LCMS/MS. The class given is ADME, organism-based. As to conditions: male, Swiss albino, mouse, in vivo. An outline of the steps: (§2)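 Male Swiss albino mice (~30 g), 3 per experiment, mostly dosed as mixtures of 5 compounds iv via the lateral tail vein. Vehicle: 10% DMSO/90% 50 mM Na2HPO4 with 0.5% Tween-80. Blood sampled at 5, 15, 30 min and 1, 2, 4, 8, 24 h. Plasma stored at −20 °C and quantified by LC-MS after acetonitrile precipitation.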

A short description of data set [7]: Mean volume of distribution at steady state in Swiss albino male mice at 1 mg/kg per compound (administered iv in a mixture of 5 compounds to 3 mice) assessed by LCMS/MS. The conditions noted are these: mouse, in vivo, read-out: Volume. The class given is ADME, organism-based. An outline of the steps:
as §1

Data set [8] can be described thus: Plasma protein binding determined at 10uM by LC-MS/MS. As to conditions: mouse.
The nature of data set [9]: Mean time to peak plasma concentration in Swiss albino male mice at […] per compound (administered orally in a mixture of 5 compounds to 3 mice) assessed by LCMS/MS. The class given is ADME, organism-based. As to conditions: mouse, po.
Data set [10] is described as follows: Mean observed clearance in Swiss albino male mice at 1 mg/kg per compound (administered iv in a mixture of 5 compounds to 3 mice) assessed by LCMS/MS. The class given is ADME, organism-based. As to conditions: male, Swiss albino, mouse, in vivo, read-out: Clearance (converted). An outline of the steps:
as §2

Data set [11] can be described thus: Mean plasma concentration at 24h in Swiss albino male mice at […] per compound (administered orally in a mixture of 5 compounds to 3 mice) assessed by LCMS/MS. As to conditions: mouse, po. The class given is ADME, organism-based.
Data set [12] can be described thus: Mean oral bioavailability in Swiss albino male mice at […] per compound (administered in a mixture of 5 compounds to 3 mice) assessed by LCMS/MS. Further: dose 2.5 mg/kg. The class given is ADME, organism-based. The conditions noted are these: male, Swiss albino, mouse, in vivo, read-out: Bioavailability.
The nature of data set [13]: Partition coefficient of compound between n-octanol and PBS (pH7.4). The class given is physicochemical. As to conditions: octanol/water, pH 7.4. An outline of the steps:
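Shake-flask method using octanol and PBS pH 7.4, each pre-saturated with the other. Compound was shaken 2 h at 850 rpm, 25 °C, then the phases were separated by centrifugation and both layers diluted and analysed by LC-MS/MS. LogD = log(octanol AUC × relative dilution / buffer AUC).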

The test system of data set [14] is Schistosoma mansoni. Briefly: Concentration required to kill 50% of 42 day old worms 5 days after drug treatment. As to conditions: Puerto Rican, 120 h. The class given is functional, organism-based. An outline of the steps:
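Adult S. mansoni were perfused from CD1 mice 6 weeks post-infection and washed. They were cultured 3 pairs per well in 1 mL DMEM with 2 mM glutamine, penicillin/streptomycin and 10% FCS […] at 37 °C, 5% CO2. Viability of individual worms was scored on day 5 (120 h).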

Molecules are shown by their SMILES. pEC50: −log10 of the molar value. Converted amounts (≈) assume the structure as drawn.

As for `COc1ccc(-c2c(C(C)C)nc3cnc(-c4ccnc(N(C)C)c4)cn23)cc1O`, the pEC50 (as a rule, the EC50 on a negative log10 scale, so that one unit is a factor of ten) in the data set with Schistosoma mansoni [1] is over 6.03. The half-life (as a rule, the time needed for the level to fall by half in the phase considered) in data set [2] is 19.9 min. Besides, the concentration at 4 h in [3] was determined as 1.11 ng/mL. Moreover, in data set [4], the solubility (kinetic) (usually the concentration staying in solution when a stock, usually in DMSO, is diluted into the medium) at 24 h turned out to be 0.467 µM (≈ 0.188 µg/mL). Moreover, the remaining at 0.5 h, 1 µM in [5] turned out to be 31.9%. Moreover, the AUC(0-inf) (as a rule, total exposure, with the tail of the curve extrapolated) in data set [6] was 48.3 ng·h/mL. The Vd in [7] was determined as 2.98 L/kg. The compound further showed a Binding in [8] of 98.4537%. Moreover, the Tmax (as a rule, the time from dosing to the highest level) in data set [9] came to 15 min. In data set [10], the clearance (as a rule, the volume of plasma or blood freed of the substance per unit of time) was 173 mL/min/kg. In addition, the concentration at 24 h in [11] worked out at 0.1 ng/mL. Moreover, in data set [12], the bioavailability (commonly the share of a dose that reaches the circulation, judged against a reference dose that is usually intravenous) came out at 6.57%. Also, in [13], the Lipophilicity is listed as 4.33 =.

As to `COc1ccc(-c2c(C(C)C)nc3cnc(-c4ccc(F)c(C(F)(F)F)c4)cn23)cc1O`, the values for the pEC50 in the data set on Schistosoma mansoni [1] and in the data set on Schistosoma mansoni [14] were 6.75 and over 7.31, respectively. Also, the half-life in data set [2] is 96 min. Also, the concentration at 4 h in data set [3] was determined as 5.08 ng/mL. In [4], this compound came in with a solubility (kinetic) at 24 h of 2.5 µM (≈ 1.11 µg/mL). The remaining at 0.5 h, 1 µM in [5] came to 54.5%. In addition, the AUC(0-inf) in [6] came to 143 ng·h/mL. The Vd in data set [7] was found to be 3.75 L/kg. In data set [8], the Binding is reported as 99.9485%. The Tmax in data set [9] worked out at 15 min. Further, the clearance in [10] was 58.8 mL/min/kg. For the same compound, the concentration at 24 h in [11] was found to be 0.1 ng/mL. Also, in [12], the bioavailability worked out at 8.28%. Further, the Lipophilicity in [13] is 5.7 =.

For the compound `COc1ccc(-c2c(C)nc3ccc(-c4cccc(C(F)(F)F)c4)cn23)cc1O`, the pEC50 in the data set with Schistosoma mansoni [1] is over 6.16. The concentration at 4 h in data set [3] turned out to be 0.1 ng/mL. The same compound came in with a kinetic solubility at 24 h in [4] of 1.95 µM (≈ 0.777 µg/mL). Besides, in [5], the remaining at 0.5 h, 1 µM is 43%. Also, the AUC(0-inf) in [6] amounted to 53.1 ng·h/mL. In addition, in [7], the Vd was 3.65 L/kg. The same compound had a Binding in data set [8] of 99.8676%. In [9], the Tmax came to 15 min. Besides, in [10], the clearance was 158 mL/min/kg. Besides, in data set [11], the concentration at 24 h came out at 0.1 ng/mL. For the same compound, the bioavailability in [12] was 1.48%. The Lipophilicity in data set [13] is 4.92 =.

Take `COc1ccc(-c2c(C3CC3)nc3cnc(-c4cccc(C(F)(F)F)c4)cn23)cc1O`: the pEC50 in the data set with Schistosoma mansoni [1] is 7.20; in the data set on Schistosoma mansoni [14] it was 7.15. The half-life in data set [2] was 62.4 min. For the same compound, the concentration at 4 h in [3] came out at 1.88 ng/mL. Moreover, in data set [4], the solubility (kinetic) at 24 h came out at 1.2 µM (≈ 0.51 µg/mL). The remaining at 0.5 h, 1 µM in data set [5] is 41.3%. In addition, the AUC(0-inf) in [6] came to 77.9 ng·h/mL. The Vd in data set [7] was found to be 4.58 L/kg. The compound further registered a Binding in data set [8] of 99.9319%. In addition, the Tmax in data set [9] was 15 min. Besides, in [10], the clearance was 108 mL/min/kg. In [11], the concentration at 24 h is 0.1 ng/mL. Besides, the bioavailability in data set [12] was found to be 3.64%. In data set [13], the Lipophilicity is 4.62 =.
